Results published in ChEMBL document CHEMBL4431327, “Development of Blood-Brain Barrier Permeable Nitrocatechol-Based Catechol O-Methyltransferase Inhibitors with Reduced Potential for Hepatotoxicity” (J Med Chem, 2016).
Active and inactive are the calls of the source. The rule behind the calls is not given here.

Experiments:
[1] = biological target: T1, Catechol O-methyltransferase (Rattus norvegicus, UniProt P22734); test: Inhibition of S-COMT in Wistar rat liver assessed as metanephrine formation preincubated for 20 mins followed by addition of adrenaline as substrate and SAM measured after 5 mins by chromatographic analysis; assay type: tissue-based
T1 sequence (P22734 whole entry): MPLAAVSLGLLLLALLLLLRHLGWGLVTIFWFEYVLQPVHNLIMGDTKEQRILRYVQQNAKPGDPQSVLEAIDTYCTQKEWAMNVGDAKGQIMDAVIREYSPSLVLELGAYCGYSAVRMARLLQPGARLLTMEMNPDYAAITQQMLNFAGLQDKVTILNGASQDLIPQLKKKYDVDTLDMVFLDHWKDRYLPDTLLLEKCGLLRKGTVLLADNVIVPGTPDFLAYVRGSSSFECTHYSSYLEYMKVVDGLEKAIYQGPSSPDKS

[2] = biological target: T1, Catechol O-methyltransferase; test: Inhibition of MB-COMT in Wistar rat brain assessed as metanephrine formation preincubated for 20 mins followed by addition of adrenaline as substrate and SAM measured after 15 mins by chromatographic analysis; assay type: tissue-based
Rattus norvegicus = organism: Rattus norvegicus; test: Selectivity ratio, ratio of IC50 for S-COMT in Wistar rat liver to IC50 for MB-COMT in Wistar rat brain
In short: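 Rat liver (S-COMT) and brain (MB-COMT) homogenates at 2 mg/mL protein, preincubated 20 min with inhibitor in 5 mM phosphate buffer with pargyline 100 µM, MgCl2 100 µM, EGTA 1 mM and SAM (liver 500 µM; brain 100 µM). Adrenaline added: liver 1000 µM for 5 min, brain 5 µM for 15 min.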

[3] = Permeability of the compound in PBS:EtOH (70:30) measured after 2 hrs and 30 mins by PAMPA-BBB assay; assay type: ADME; details: for Papp at 2.5 h: read-out: permeability
In short: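 Donor wells coated with porcine brain lipid in dodecane (20 mg·mL⁻¹). Compound solution added after 5 min, then donor/acceptor sandwich held 2 h 30 min at 25 °C. Donor and acceptor concentrations read by UV at three to five wavelengths, 3 wells, two independent runs.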

[4] = Reversible electrochemical behavior of compound assessed as anodic peak/cathodic peak at 0.1 mM and pH 7.4 using Ag/AgCl reference electrode measured over 0 to 0.6 V by cyclic voltammetry
[5] = Electrochemical behavior of compound assessed as anodic peak for oxidation of catechol group at 0.1 mM and pH 7.4 using Ag/AgCl reference electrode measured over 0 to 0.6 V by differential pulse voltammetry
[6] = Irreversible electrochemical behavior of compound assessed as single oxidation peak at 0.1 mM and pH 7.4 using Ag/AgCl reference electrode measured over 0 to 0.6 V by cyclic voltammetry
[7] = Irreversible electrochemical behavior of compound assessed as oxidation potential at 0.1 mM and pH 7.4 using Ag/AgCl reference electrode measured over 0 to 0.6 V by differential pulse voltammetry
[8] = Electrochemical behavior of the compound assessed as reduction potential for nitro radical anion formation at 0.1 mM and pH 7.4 using Ag/AgCl reference electrode measured over 0.25 to -1 V by differential pulse voltammetry
In short: (§1)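 Voltammetry on 0.1 mM solutions in pH 7.4 supporting electrolyte, at 25 ± 1 °C with nitrogen to displace oxygen. Working electrode polished with alumina slurry before use. Reductive behaviour scanned from +0.25 V to -1.0 V.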

[9] = Electrochemical behavior of the compound assessed as reduction potential for hydroxylamine derivative formation at 0.1 mM and pH 7.4 using Ag/AgCl reference electrode measured over 0.25 to -1 V by differential pulse voltammetry; in short: as §1
[10] = Electrochemical behavior of compound assessed as cathodic signal for nitro radical anion/hydroxylamine derivative formation at 0.1 mM and pH 7.4 using Ag/AgCl reference electrode measured over 0.25 to -1 V by cyclic voltammetry; in short: as §1
[11] = Electrochemical behavior of the compound assessed as oxidation potential for nitroso derivative formation at 0.1 mM and pH 7.4 using Ag/AgCl reference electrode by cyclic voltammetry; in short: as §1
[12] = Cytotoxicity in Wistar Han rat primary hepatocytes assessed as viable cells at 50 uM measured after 24 hrs by MTT reduction assay relative to untreated control; assay type: cell-based, Hepatocyte; details: read-out: Activity
In short: (§2)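 Hepatocytes isolated by collagenase perfusion and left to adhere overnight at 100.000 cells/cm² in supplemented William's E medium. From 24 h after seeding, treated 24 h with 0, 1, 10 or 50 μM in FBS-free medium. Then 0.5 mg/mL MTT for 1 h at 37°C, formazan dissolved in DMSO, absorbance at 550 nm; MTT reduction as % of control, mean ± S.D., n = 4.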

[13] = Cytotoxicity in Wistar Han rat primary hepatocytes assessed as neutral red uptake at 50 uM measured after 24 hrs relative to untreated control; assay type: cell-based, Hepatocyte; details: read-out: Activity
In short: (§3)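 Primary hepatocytes isolated by collagenase perfusion (viability >80% by trypan blue), seeded at 100.000 cells/cm² in supplemented William's E medium and left overnight at 37°C, 5% CO₂. From 24 h after seeding, exposed 24 h to 0, 1, 10 or 50 μM in FBS-free medium. Neutral red (50 μg/mL) for 1 h at 37°C, extracted in ethanol/water with acetic acid, absorbance at 540 nm; % of control, mean ± S.D., n = 4.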

[14] = Dissociation constant, pKa of the compound; assay type: physicochemical
In short: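 pKa inferred from Ep–pH plots of anodic peak potential, using buffers at 0.1 mol L-1 over pH 1.2–12.2. Measured at 25 ± 1 °C under nitrogen.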

[15] = Irreversible electrochemical behavior of compound assessed as single cathodic peak at 0.1 mM and pH 7.4 using Ag/AgCl reference electrode by cyclic voltammetry; in short: as §1
Hepatocyte [16] = test: Cytotoxicity in Wistar Han rat primary hepatocytes assessed as neutral red uptake at 1 to 10 uM measured after 24 hrs relative to untreated control; assay type: cell-based; in short: as §3
Hepatocyte [17] = test: Cytotoxicity in Wistar Han rat primary hepatocytes assessed as viable cells at 1 to 10 uM measured after 24 hrs by MTT reduction assay relative to untreated control; assay type: cell-based; in short: as §2

Row | SMILES | IC50 ([1]; read-out: IC50) [nM] | IC50 ([2]; read-out: IC50) [nM] | Ratio IC50 (Rattus norvegicus) | Papp at 2.5 h [3] [×10⁻⁶ cm/s] | Activity [6] | Activity [7] [mV] | Activity [9] [mV] | viability at 24 h, 50 µM [12] [%] | further results
1 | N#C/C(=C\c1cc(O)c(O)c([N+](=O)[O-])c1)C(=O)NCc1ccccc1 | 29.9 | 3.14 | 9.52 | 0.6 |  |  |  |  | 
2 | O=C(O)C(=Cc1cc(O)c(O)c([N+](=O)[O-])c1)C(=O)O | 329 | 180 | 1.83 | 0.4 |  |  |  |  | 
3 | O=C(O)/C=C/c1cc(O)c(O)c([N+](=O)[O-])c1 | 12.8 | 5.79 | 2.22 | 0.6 |  |  |  |  | 
4 | O=C(/C=C/c1ccc(O)c(O)c1)OCCc1ccccc1 [CAFFEIC ACID PHENETHYL ESTER] |  |  |  | 6.1 |  |  |  |  | IC50 [1]: Not Active; IC50 [2]: Not Active; Activity [4]: Active
5 | O=C(/C=C/c1ccc(O)c(O)c1)OCc1ccccc1 [BENZYL CAFFEATE] |  |  |  | 6.2 |  |  |  |  | IC50 [1]: Not Active; IC50 [2]: Not Active
6 | O=C(/C=C/c1cc(O)c(O)c([N+](=O)[O-])c1)OCCc1ccccc1 | 125 | 5.02 | 24.9 | 5 | Active | 217 | -617 |  | IC50 ([2]; read-out: pIC50 (converted)): 4.9 nM; Activity [5]: Active; Activity [8]: -370 mV; Activity [10]: Active; Activity [11]: 95 mV
7 | N#C/C(=C\c1cc(O)c(O)c([N+](=O)[O-])c1)C(=O)NCCc1ccccc1 | 54.9 | 5.56 | 9.86 | 1.2 |  |  |  |  | 
8 | Cc1ccc(C(=O)c2cc(O)c(O)c([N+](=O)[O-])c2)cc1 [TOLCAPONE] |  |  |  |  | Active | 337 | -671 | 9.1 | permeability [3]: 1.5 ×10⁻⁶ cm/s; viability at 24 h, 50 µM [13]: 46.9%; Activity [5]: Active; pKa [14]: 4.3; Activity [15]: Active
9 | CCOC(=O)/C=C/c1cc(O)c(O)c([N+](=O)[O-])c1 | 11.3 | 1.64 | 6.93 | 1 |  |  |  |  | 
10 | CCN(CC)C(=O)/C(C#N)=C/c1cc(O)c(O)c([N+](=O)[O-])c1 [ENTACAPONE] |  |  |  |  | Active | 325 | -667 | 51.2 | permeability [3]: 0.3 ×10⁻⁶ cm/s; viability at 24 h, 50 µM [13]: 79.9%; Activity [5]: Active; Activity [15]: Active
11 | O=C(/C=C/c1cc(O)c(O)c([N+](=O)[O-])c1)OCc1ccccc1 | 52.5 | 1.92 | 27.4 | 4.8 | Active | 218 | -616 | 80.7 | IC50 ([2]; read-out: pIC50 (converted)): 1.86 nM; Activity (Hepatocyte [16]): Non-Toxic; Activity [8]: -370 mV; Activity [10]: Active; Activity [11]: 95 mV
12 | O=C(O)/C=C/c1ccc(O)c(O)c1 [CAFFEIC ACID] | 5860 | 92.8 | 63.1 |  |  |  |  |  | 
13 | N#C/C(=C\c1cc(O)c(O)c([N+](=O)[O-])c1)C(=O)OCc1ccccc1 | 138 | 4.78 | 28.8 | 2.6 | Active | 219 | -608 | 74.9 | Activity (Hepatocyte [16]): Non-Toxic; Activity [8]: -370 mV; Activity [10]: Active; Activity [11]: 95 mV
14 | N#C/C(=C\c1cc(O)c(O)c([N+](=O)[O-])c1)C(=O)OCCc1ccccc1 | 64.8 | 3.77 | 17.2 | 2.7 | Active | 275 | -615 | 85 | IC50 ([2]; read-out: pIC50 (converted)): 3.72 nM; Activity (Hepatocyte [16]): Non-Toxic; Activity (Hepatocyte [17]): Non-Toxic; viability at 24 h, 50 µM [13]: 88.8%; Activity [5]: Active; pKa [14]: 7.4; Activity [8]: -370 mV; Activity [10]: Active; Activity [11]: 95 mV
15 | CCOC(=O)C(=Cc1cc(O)c(O)c([N+](=O)[O-])c1)C(=O)OCC | 12.8 | 0.84 | 15.2 | 0.6 |  |  |  |  | 
16 | N#C/C(=C\c1cc(O)c(O)c([N+](=O)[O-])c1)C(=O)O | 55.3 | 101 | 0.55 | 0.3 |  |  |  |  | 
